Experimental data reported in ChEMBL document CHEMBL1134325, “Diaminoindanes as microsomal triglyceride transfer protein inhibitors” (J Med Chem, 2001).
Where “and” joins values, the source holds several entries; their conditions need not be identical. Equal values may be shown once.

Key:
Rattus norvegicus [1] = assay: Inhibition of total cholesterol in normolipidemic rats after 2 hr of 50 mg/kg oral dosing; format: functional; details: 50 mg/kg
Method in brief: (§1)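 Overnight-fasted normolipidemic rats received a single oral dose in cornstarch vehicle. Blood was drawn at 2, 6 and 24 h post-dose and assayed for triglycerides and total cholesterol, with free access to food after the 6 h sample. Value is mean percent inhibition versus a separate vehicle-treated group, unpaired t test p < 0.05, NS = no significant change, N = 6.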

Canis familiaris [2] = assay: Inhibition of plasma total triglycerides in the normolipidemic dogs after day 3 of oral administration of 5 mg/kg/day.; format: functional, Canis lupus familiaris
Canis familiaris [3] = assay: Inhibition of plasma total cholesterol in the normolipidemic dogs after day 2 of oral administration of 1 mg/kg/day.; format: functional, Canis lupus familiaris
Method in brief: (§2)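 Normolipidemic dogs dosed once daily for 4 days by oral gavage, compound suspended in cornstarch vehicle. Plasma sampled 24 h after dosing on days 0, 2, 3 and 4, assayed for triglycerides and total cholesterol (mg/dL). Mean percent inhibition versus day-0 level is given for treated dogs; n = 6 per group; significance by one-way ANOVA, p < 0.05.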

Rattus norvegicus [4] = assay: Hepatic cholesterol content in Normolipidemic rat liver for 5 mg/kg of dose of the compound; format: functional
Method in brief: (§3)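 Normolipidemic rats dosed orally, with vehicle controls. Liver cholesterol and triglyceride are reported as mg/g of liver, and liver weight in g. For the reversibility set, dosing was 5 mg/kg for 5 days, with livers analysed after treatment and again 6 days after treatment withdrawal.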

Rattus norvegicus [5] = assay: Inhibition of plasma triglycerides in normolipidemic rats after 2 hr of 50 mg/kg oral dosing; format: functional; method in brief: as §1
Canis familiaris [6] = assay: Inhibition of plasma total triglycerides in the normolipidemic dogs after day 4 of oral administration of 2.5 mg/kg/day; format: functional, Canis lupus familiaris
Canis familiaris [7] = assay: Inhibition of plasma total cholesterol in the normolipidemic dogs after day 3 of oral administration of 1 mg/kg/day.; format: functional, Canis lupus familiaris; method in brief: as §2
Rattus norvegicus [8] = species: Rattus norvegicus; assay: Hepatic triglyceride content in Normolipidemic rat liver after treatment.; format: functional; method in brief: as §3
Canis familiaris [9] = assay: Inhibition of plasma total cholesterol in the normolipidemic dogs after day 2 of oral administration of 2.5 mg/kg/day.; format: functional, Canis lupus familiaris; method in brief: as §2
Rattus norvegicus [10] = assay: Total liver weight in Normolipidemic rat liver for 0.5 mg/kg of dose of the compound; format: functional; method in brief: as §3
[11] = molecular target: T1, Microsomal triglyceride transfer protein large subunit (Homo sapiens, UniProt P55157); assay: In vitro inhibitory activity against MTP using MTP transfer assay
T1 sequence (P55157 whole entry): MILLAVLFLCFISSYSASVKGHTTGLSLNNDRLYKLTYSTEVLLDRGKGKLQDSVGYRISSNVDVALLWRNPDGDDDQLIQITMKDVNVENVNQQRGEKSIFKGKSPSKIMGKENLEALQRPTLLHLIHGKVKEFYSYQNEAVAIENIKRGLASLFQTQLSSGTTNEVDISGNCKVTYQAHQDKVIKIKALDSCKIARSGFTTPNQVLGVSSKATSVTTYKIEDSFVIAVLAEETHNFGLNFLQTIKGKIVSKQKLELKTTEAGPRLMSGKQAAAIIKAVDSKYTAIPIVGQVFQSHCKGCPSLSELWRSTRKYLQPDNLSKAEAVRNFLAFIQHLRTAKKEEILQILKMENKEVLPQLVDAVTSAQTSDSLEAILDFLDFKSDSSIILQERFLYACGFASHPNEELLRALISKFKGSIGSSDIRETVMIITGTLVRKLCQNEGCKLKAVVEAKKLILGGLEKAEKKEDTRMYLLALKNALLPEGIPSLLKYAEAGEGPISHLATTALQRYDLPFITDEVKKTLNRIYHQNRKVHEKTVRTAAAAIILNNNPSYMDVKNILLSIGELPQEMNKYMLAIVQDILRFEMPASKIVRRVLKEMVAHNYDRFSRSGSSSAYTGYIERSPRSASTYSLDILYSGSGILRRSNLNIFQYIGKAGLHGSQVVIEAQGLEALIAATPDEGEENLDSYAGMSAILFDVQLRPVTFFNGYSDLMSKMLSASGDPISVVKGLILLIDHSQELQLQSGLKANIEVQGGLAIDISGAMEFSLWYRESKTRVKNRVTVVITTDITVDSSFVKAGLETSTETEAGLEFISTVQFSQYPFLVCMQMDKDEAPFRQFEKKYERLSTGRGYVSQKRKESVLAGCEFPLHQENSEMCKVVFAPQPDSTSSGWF

Canis familiaris [12] = assay: Inhibition of plasma total triglycerides in the normolipidemic dogs after day 0 of oral administration of 2.5 mg/kg/day.; format: functional, Canis lupus familiaris; method in brief: as §2
Rattus norvegicus [13] = assay: Total liver weight in Normolipidemic rat liver for 5 mg/kg of dose of the compound; format: functional; method in brief: as §3
Canis familiaris [14] = assay: Inhibition of plasma total cholesterol in the normolipidemic dogs after day 4 of oral administration of 2.5 mg/kg/day; format: functional, Canis lupus familiaris; method in brief: as §2
Rattus norvegicus [15] = species: Rattus norvegicus; assay: Hepatic cholesterol content in Normolipidemic rat liver after treatment.; format: functional; method in brief: as §3
Canis familiaris [16] = assay: Inhibition of plasma total triglycerides in the normolipidemic dogs after day 0 of oral administration of 5 mg/kg/day.; format: functional, Canis lupus familiaris; method in brief: as §2
Canis familiaris [17] = assay: Inhibition of plasma total triglycerides in the normolipidemic dogs after day 2 of oral administration of 2.5 mg/kg/day.; format: functional, Canis lupus familiaris; method in brief: as §2
Canis familiaris [18] = assay: Inhibition of plasma total triglycerides in the normolipidemic dogs after day 3 of oral administration of 1 mg/kg/day.; format: functional, Canis lupus familiaris
Rattus norvegicus [19] = assay: Inhibition of plasma triglycerides in normolipidemic rats after 2 hr of 10 mg/kg oral dosing; format: functional; method in brief: as §1
Canis familiaris [20] = assay: Inhibition of plasma total cholesterol in the normolipidemic dogs after day 0 of oral administration of 5 mg/kg/day.; format: functional, Canis lupus familiaris; method in brief: as §2
Canis familiaris [21] = assay: Inhibition of plasma total cholesterol in the normolipidemic dogs after day 3 of oral administration of 2.5 mg/kg/day.; format: functional, Canis lupus familiaris; method in brief: as §2
Rattus norvegicus [22] = assay: Hepatic triglyceride content in Normolipidemic rat liver for 0.5 mg/kg of dose of the compound; format: functional; method in brief: as §3
Canis familiaris [23] = assay: Inhibition of plasma total triglycerides in the normolipidemic dogs after day 2 of oral administration of 1 mg/kg/day.; format: functional, Canis lupus familiaris; method in brief: as §2
Rattus norvegicus [24] = assay: Hepatic triglyceride content in Normolipidemic rat liver for 1 mg/kg of dose of the compound; format: functional; method in brief: as §3
Rattus norvegicus [25] = assay: Inhibition of total cholesterol in normolipidemic rats after 6 hr of 50 mg/kg oral dosing; format: functional; details: 50 mg/kg; method in brief: as §1
Canis familiaris [26] = assay: Inhibition of plasma total triglycerides in the normolipidemic dogs after day 2 of oral administration of 5 mg/kg/day.; format: functional, Canis lupus familiaris; method in brief: as §2
Canis familiaris [27] = assay: Inhibition of plasma total cholesterol in the normolipidemic dogs after day 4 of oral administration of 5 mg/kg/day; format: functional, Canis lupus familiaris; method in brief: as §2
Rattus norvegicus [28] = assay: Inhibition of plasma triglycerides in normolipidemic rats after 6 h of 5 mg/kg oral dosing; format: functional; method in brief: as §1
Canis familiaris [29] = assay: Inhibition of plasma total cholesterol in the normolipidemic dogs after day 3 of oral administration of 5 mg/kg/day.; format: functional, Canis lupus familiaris; method in brief: as §2
Rattus norvegicus [30] = species: Rattus norvegicus; assay: Hepatic triglyceride content in Normolipidemic rat liver after washout.; format: functional; method in brief: as §3
Rattus norvegicus [31] = assay: Inhibition of plasma triglycerides in normolipidemic rats after 24 hr of 10 mg/kg oral dosing; no significant change; format: functional, organism-based; design: dose 10 mg/kg; method in brief: as §1
Canis familiaris [32] = assay: Inhibition of plasma total cholesterol in the normolipidemic dogs after day 0 of oral administration of 1 mg/kg/day.; format: functional, Canis lupus familiaris; method in brief: as §2
Canis familiaris [33] = assay: Inhibition of plasma total cholesterol in the normolipidemic dogs after day 4 of oral administration of 1 mg/kg/day; format: functional, Canis lupus familiaris; method in brief: as §2
Rattus norvegicus [34] = assay: Inhibition of plasma triglycerides in normolipidemic rats after 6 hr of 10 mg/kg oral dosing; format: functional; method in brief: as §1
Canis familiaris [35] = assay: Inhibition of plasma total triglycerides in the normolipidemic dogs after day 4 of oral administration of 5 mg/kg/day; format: functional, Canis lupus familiaris
Canis familiaris [36] = assay: Inhibition of plasma total triglycerides in the normolipidemic dogs after day 3 of oral administration of 2.5 mg/kg/day.; format: functional, Canis lupus familiaris
Canis familiaris [37] = assay: Inhibition of plasma total cholesterol in the normolipidemic dogs after day 0 of oral administration of 2.5 mg/kg/day.; format: functional, Canis lupus familiaris; method in brief: as §2
Rattus norvegicus [38] = species: Rattus norvegicus; assay: Hepatic cholesterol content in Normolipidemic rat liver after washout.; format: functional; method in brief: as §3
Canis familiaris [39] = assay: Inhibition of plasma total cholesterol in the normolipidemic dogs after day 2 of oral administration of 5 mg/kg/day.; format: functional, Canis lupus familiaris; method in brief: as §2
Canis familiaris [40] = assay: Inhibition of plasma total triglycerides in the normolipidemic dogs after day 4 of oral administration of 1 mg/kg/day.; format: functional, Canis lupus familiaris
Rattus norvegicus [41] = assay: Hepatic triglyceride content in Normolipidemic rat liver for 5 mg/kg of dose of the compound; format: functional; method in brief: as §3
Rattus norvegicus [42] = assay: Inhibition of plasma triglycerides in normolipidemic rats after 24 hr of 50 mg/kg oral dosing; format: functional; method in brief: as §1
Rattus norvegicus [43] = assay: Total liver weight in Normolipidemic rat liver for 1 mg/kg of dose of the compound; format: functional; method in brief: as §3
Rattus norvegicus [44] = assay: Hepatic cholesterol content in Normolipidemic rat liver for 0.5 mg/kg of dose of the compound; format: functional; method in brief: as §3
Canis familiaris [45] = assay: Inhibition of plasma total triglycerides in the normolipidemic dogs after day 0 of oral administration of 1 mg/kg/day.; format: functional, Canis lupus familiaris; method in brief: as §2
Rattus norvegicus [46] = assay: Inhibition of plasma triglycerides in normolipidemic rats after 6 hr of 50 mg/kg oral dosing; format: functional; method in brief: as §1
Rattus norvegicus [47] = assay: Hepatic cholesterol content in Normolipidemic rat liver for 1 mg/kg of dose of the compound; format: functional; method in brief: as §3
Rattus norvegicus [48] = assay: Inhibition of plasma triglycerides in normolipidemic rats after 2 hr of 5 mg/kg oral dosing; format: functional; method in brief: as §1

For COC(=O)N[C@H]1Cc2ccc(NC(=O)c3cccc(C)c3-c3ccc(C(F)(F)F)cc3)cc2C1, the Reduction (Rattus norvegicus [1]) was 33% and 41% and 30%, the Lipid level (Canis familiaris [2]) was less than 16 mg/dL and the Lipid level (Canis familiaris [3]) was 103 mg/dL. It also gave a Hepatic cholesterol (Rattus norvegicus [4]) of 3.09 mg/g, a Reduction (Rattus norvegicus [5]) of 81% and a Lipid level (Canis familiaris [6]) of less than 23 mg/dL. It also gave a Lipid level (Canis familiaris [7]) of 101 mg/dL, a Hepatic triglyceride (Rattus norvegicus [8]) of less than 13.6 mg/g and a Lipid level (Canis familiaris [9]) of less than 90 mg/dL. The Total liver weight (Rattus norvegicus [10]) was 9.13 g, the IC50 [11] was 70 nM and the Lipid level (Canis familiaris [12]) was 59 mg/dL. For the same compound, the Total liver weight (Rattus norvegicus [13]) was 9.79 g, the Lipid level (Canis familiaris [14]) was less than 57 mg/dL and the Hepatic cholesterol (Rattus norvegicus [15]) was less than 2.76 mg/g. It also gave a Lipid level (Canis familiaris [16]) of 48 mg/dL, a Lipid level (Canis familiaris [17]) of less than 32 mg/dL and a Lipid level (Canis familiaris [18]) of 48 mg/dL. For the same compound, the Reduction (Rattus norvegicus [19]) was 84%, the Lipid level (Canis familiaris [20]) was 124 mg/dL and the Lipid level (Canis familiaris [21]) was less than 76 mg/dL. The Hepatic triglyceride (Rattus norvegicus [22]) was 4.61 mg/g, the Lipid level (Canis familiaris [23]) was 42 mg/dL and the Hepatic triglyceride (Rattus norvegicus [24]) was 8.16 mg/g. The Reduction (Rattus norvegicus [25]) was 52% and 58% and 47%, the Lipid level (Canis familiaris [26]) was less than 22 mg/dL and the Lipid level (Canis familiaris [27]) was less than 54 mg/dL. For the same compound, the Reduction (Rattus norvegicus [28]) was 59%, the Lipid level (Canis familiaris [29]) was less than 68 mg/dL and the Hepatic triglyceride (Rattus norvegicus [30]) was 2.38 mg/g. The NS (Rattus norvegicus [31]) was “no significant change”, the Lipid level (Canis familiaris [32]) was 110 mg/dL and the Lipid level (Canis familiaris [33]) was less than 89 mg/dL. For the same compound, the Reduction (Rattus norvegicus [34]) was 68%, the Lipid level (Canis familiaris [35]) was less than 12 mg/dL and the Lipid level (Canis familiaris [36]) was less than 25 mg/dL. It also gave a Lipid level (Canis familiaris [37]) of 113 mg/dL, a Hepatic cholesterol (Rattus norvegicus [38]) of 1.12 mg/g and a Lipid level (Canis familiaris [39]) of less than 87 mg/dL. The Lipid level (Canis familiaris [40]) was 45 mg/dL, the Hepatic triglyceride (Rattus norvegicus [41]) was 17.7 mg/g and the Reduction (Rattus norvegicus [42]) was 63%. The Total liver weight (Rattus norvegicus [43]) was 9.6 g, the Hepatic cholesterol (Rattus norvegicus [44]) was 1.4 mg/g and the Lipid level (Canis familiaris [45]) was 46 mg/dL. It also gave a Reduction (Rattus norvegicus [46]) of 71%, a Hepatic cholesterol (Rattus norvegicus [47]) of 2.01 mg/g and a Reduction (Rattus norvegicus [48]) of 78%.
